Measured values as given in ChEMBL document CHEMBL4024762, “Discovery of N-(3-Carbamoyl-5,5,7,7-tetramethyl-5,7-dihydro-4H-thieno[2,3-c]pyran-2-yl)-lH-pyrazole-5-carboxamide (GLPG1837), a Novel Potentiator Which Can Open Class III Mutant Cystic Fibrosis Transmembrane Conductance Regulator (CFTR) Channels to a High Extent” (J Med Chem, 2018).

How the values were obtained:
Type in all cases: cell-based
[1] = system: Cystic fibrosis transmembrane conductance regulator (Homo sapiens), P13569 [F508del]; test: (§1) Potentiation of CFTR F508del mutant (unknown origin) expressed in human CFBE41o cells incubated for 10 mins in presence of forskolin measured for 7 secs by YFP halide assay; set-up: concentration or dose not given beside the values
Summary of the method: (§2)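 CFBE41o- cells (CF bronchial line) transduced by adenovirus with F508del CFTR and YFP (H148Q/I152L/F47L). Cells held 24 h at 27°C, then treated 10 min at room temperature with 10 µM forskolin plus potentiator. YFP fluorescence read for 7 s across addition of NaI buffer (137 mM NaI). Activity = 1-(F/F0).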

[2] = system: Cystic fibrosis transmembrane conductance regulator (Homo sapiens), P13569 [G551D]; test: (§3) Potentiation of CFTR G551D mutant (unknown origin) expressed in HEK293 cells incubated for 10 mins in presence of forskolin measured for 2 mins by YFP halide assay; set-up: concentration or dose not given beside the values
Summary of the method: (§4)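 HEK293 cells transfected with the mutant CFTR (G551D, G178R, S549N or R117H) and YFP (H148Q/I152L/F47L), seeded directly after transfection, then 24 h at 37°C. Treated 10 min at room temperature with 10 µM forskolin plus potentiator. Fluorescence read for 2 min across addition of NaI buffer (375 mM NaI). Activity = 1-(F/F0).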

[3] = biological target: Cystic fibrosis transmembrane conductance regulator (Homo sapiens, UniProt P13569, F508DEL); test: as §1; summary of the method: as §2
[4] = biological target: Cystic fibrosis transmembrane conductance regulator (Homo sapiens, UniProt P13569, G551D); test: as §3; summary of the method: as §4
Sequence of Cystic fibrosis transmembrane conductance regulator (Homo sapiens, UniProt P13569, G551D) (P13569 whole entry G551D): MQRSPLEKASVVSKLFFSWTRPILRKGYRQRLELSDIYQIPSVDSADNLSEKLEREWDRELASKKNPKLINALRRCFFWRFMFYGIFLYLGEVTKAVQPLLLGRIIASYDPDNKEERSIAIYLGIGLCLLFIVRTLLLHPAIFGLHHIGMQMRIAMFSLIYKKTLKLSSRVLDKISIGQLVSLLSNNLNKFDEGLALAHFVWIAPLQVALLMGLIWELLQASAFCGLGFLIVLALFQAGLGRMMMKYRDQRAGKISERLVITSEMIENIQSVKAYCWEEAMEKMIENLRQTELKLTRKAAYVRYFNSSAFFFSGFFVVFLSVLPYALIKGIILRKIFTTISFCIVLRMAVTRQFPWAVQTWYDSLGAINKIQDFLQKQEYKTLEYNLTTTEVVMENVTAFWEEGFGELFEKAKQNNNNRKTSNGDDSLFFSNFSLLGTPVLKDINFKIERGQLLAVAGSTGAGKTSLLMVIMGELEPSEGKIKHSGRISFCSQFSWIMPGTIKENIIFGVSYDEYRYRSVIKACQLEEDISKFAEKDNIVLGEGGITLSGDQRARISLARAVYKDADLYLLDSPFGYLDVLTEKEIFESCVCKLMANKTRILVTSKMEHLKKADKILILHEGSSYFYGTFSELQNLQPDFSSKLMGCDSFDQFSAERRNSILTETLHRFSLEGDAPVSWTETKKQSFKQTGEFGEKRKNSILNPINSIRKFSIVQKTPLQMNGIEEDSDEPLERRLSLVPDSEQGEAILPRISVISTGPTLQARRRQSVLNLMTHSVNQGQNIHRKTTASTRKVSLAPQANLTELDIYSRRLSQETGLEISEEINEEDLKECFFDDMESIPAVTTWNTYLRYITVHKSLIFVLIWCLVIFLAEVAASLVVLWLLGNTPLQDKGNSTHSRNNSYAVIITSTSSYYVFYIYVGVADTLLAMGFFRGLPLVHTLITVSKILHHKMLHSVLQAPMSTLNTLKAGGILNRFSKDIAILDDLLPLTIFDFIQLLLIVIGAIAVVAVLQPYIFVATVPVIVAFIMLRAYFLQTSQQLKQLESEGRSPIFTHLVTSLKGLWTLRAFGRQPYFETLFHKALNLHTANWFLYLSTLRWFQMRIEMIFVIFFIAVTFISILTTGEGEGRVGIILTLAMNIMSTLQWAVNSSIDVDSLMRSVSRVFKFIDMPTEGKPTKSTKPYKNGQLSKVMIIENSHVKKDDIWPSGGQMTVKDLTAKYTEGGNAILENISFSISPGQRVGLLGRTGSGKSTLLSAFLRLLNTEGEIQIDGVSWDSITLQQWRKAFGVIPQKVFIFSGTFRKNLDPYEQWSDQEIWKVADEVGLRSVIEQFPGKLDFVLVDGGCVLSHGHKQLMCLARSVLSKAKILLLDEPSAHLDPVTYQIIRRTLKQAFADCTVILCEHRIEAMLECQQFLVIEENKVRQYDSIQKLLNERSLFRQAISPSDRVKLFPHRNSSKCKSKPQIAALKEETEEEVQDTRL

Sequence of Cystic fibrosis transmembrane conductance regulator (Homo sapiens), P13569 [G551D] (P13569 whole entry G551D): as above
Sequence of Cystic fibrosis transmembrane conductance regulator (Homo sapiens), P13569 [F508del] (P13569 as listed by the source): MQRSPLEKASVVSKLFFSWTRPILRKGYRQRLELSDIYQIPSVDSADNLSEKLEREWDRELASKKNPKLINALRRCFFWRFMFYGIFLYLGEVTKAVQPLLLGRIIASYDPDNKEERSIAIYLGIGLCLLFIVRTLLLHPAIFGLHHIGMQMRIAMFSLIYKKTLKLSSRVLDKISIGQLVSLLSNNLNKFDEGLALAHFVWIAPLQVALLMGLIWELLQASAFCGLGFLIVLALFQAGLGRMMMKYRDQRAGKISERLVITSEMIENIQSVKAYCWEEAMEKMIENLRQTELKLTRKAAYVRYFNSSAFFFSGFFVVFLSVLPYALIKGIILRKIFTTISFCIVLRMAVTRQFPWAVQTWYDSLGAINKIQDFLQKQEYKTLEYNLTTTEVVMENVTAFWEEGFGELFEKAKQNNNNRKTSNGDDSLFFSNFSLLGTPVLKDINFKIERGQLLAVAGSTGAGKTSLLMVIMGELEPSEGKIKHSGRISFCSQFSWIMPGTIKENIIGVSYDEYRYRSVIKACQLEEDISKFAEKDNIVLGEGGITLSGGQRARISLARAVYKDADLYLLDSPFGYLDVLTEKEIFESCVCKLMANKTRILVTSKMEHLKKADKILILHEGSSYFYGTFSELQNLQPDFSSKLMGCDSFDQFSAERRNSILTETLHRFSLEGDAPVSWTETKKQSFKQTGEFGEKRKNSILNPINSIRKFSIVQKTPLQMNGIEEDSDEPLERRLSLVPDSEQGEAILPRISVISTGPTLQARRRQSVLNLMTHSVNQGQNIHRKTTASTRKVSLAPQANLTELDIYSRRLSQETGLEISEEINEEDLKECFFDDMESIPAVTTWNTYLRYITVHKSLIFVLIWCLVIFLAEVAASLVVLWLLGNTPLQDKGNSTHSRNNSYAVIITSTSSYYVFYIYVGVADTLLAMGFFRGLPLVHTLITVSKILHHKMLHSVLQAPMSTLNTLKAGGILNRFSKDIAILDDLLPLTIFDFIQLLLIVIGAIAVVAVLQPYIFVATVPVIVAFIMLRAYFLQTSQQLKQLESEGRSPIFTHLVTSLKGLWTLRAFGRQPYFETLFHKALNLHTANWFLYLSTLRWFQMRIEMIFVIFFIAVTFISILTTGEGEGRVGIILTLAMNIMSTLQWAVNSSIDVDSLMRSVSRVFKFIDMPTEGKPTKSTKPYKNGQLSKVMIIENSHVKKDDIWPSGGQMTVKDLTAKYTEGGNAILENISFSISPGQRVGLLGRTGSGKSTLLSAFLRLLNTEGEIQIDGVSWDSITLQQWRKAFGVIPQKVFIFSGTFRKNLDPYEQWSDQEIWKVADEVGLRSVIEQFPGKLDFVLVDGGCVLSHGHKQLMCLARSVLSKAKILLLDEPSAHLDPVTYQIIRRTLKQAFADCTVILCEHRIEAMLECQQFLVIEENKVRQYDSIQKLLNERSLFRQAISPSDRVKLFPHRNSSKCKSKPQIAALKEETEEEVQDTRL
Sequence of Cystic fibrosis transmembrane conductance regulator (Homo sapiens, UniProt P13569, F508DEL) (P13569 as listed by the source): as above

Row | Activity [1] [%] | Activity [2] [%] | EC50 [3] [µM] | EC50 [4] [µM] | SMILES
1 | 107 | 49 |  |  | CC1(C)Cc2c(sc(NC(=O)c3cc(C(F)(F)F)n[nH]3)c2C(N)=O)C(C)(C)O1
2 | 111 | 52 | 0.004 |  | CC1(C)Cc2c(sc(NC(=O)c3ccccc3O)c2C(N)=O)C(C)(C)O1
3 | 72 |  | 0.652 |  | Cc1ccc(C(=O)Nc2sc3c(c2C(N)=O)CCCC3)s1
4 | 98 | 36 | 0.004 | 0.236 | CC1Cc2c(sc(NC(=O)c3ccccc3O)c2C(N)=O)C(C)O1 (stereo not given)
5 |  |  | 0.101 |  | CC1(C)Cc2c(sc(NC(=O)C3CCNC3=O)c2C(N)=O)C(C)(C)O1 (stereo not given)
6 | 3 |  |  |  | Cc1ccc(C(=O)Nc2sc3c(c2C(N)=O)CCNC3)s1
7 | 100 | 50 | 0.126 | 1.3 | CC(C)(C)c1cc(C(C)(C)C)c(NC(=O)c2c[nH]c3ccccc3c2=O)cc1O [IVACAFTOR]
8 |  |  | 0.003 | 0.13 | CC1(C)Cc2c(sc(NC(=O)c3cc(C(F)(F)F)[nH]n3)c2C(N)=O)C(C)(C)O1
9 | 95 | 31 | 0.127 |  | CC1(C)Cc2c(sc(NC(=O)[C@H](O)C(C)(C)C)c2C(N)=O)C(C)(C)O1
10 |  |  | 0.125 |  | CC1(C)Cc2c(sc(NC(=O)c3cn[nH]c3)c2C(N)=O)C(C)(C)O1
11 |  |  | 0.075 |  | CC1(C)Cc2c(sc(NC(=O)C(C)(C)CO)c2C(N)=O)C(C)(C)O1
12 | 96 | 83 | 0.002 | 0.123 | Cc1cn[nH]c1C(=O)Nc1sc2c(c1C(N)=O)CC(C)(C)OC2(C)C
13 | 92 | 68 |  |  | Cc1n[nH]c(C(=O)Nc2sc3c(c2C(N)=O)CC(C)(C)OC3(C)C)c1Cl
14 | 95 | 50 | 0.0027 | 0.421 | CC1(C)Cc2c(sc(NC(=O)[C@@H](O)C(C)(C)C)c2C(N)=O)C(C)(C)O1
15 |  |  | 0.016 |  | CC1(C)Cc2c(sc(NC(=O)C(C)(C)O)c2C(N)=O)C(C)(C)O1
